# Assay results from different studies.
# Cell line: MCF7
# Effect on: cell growth or viability
SMILES,technique,time,IC50
C(=N\Nc1cc(N/N=C/c2ccc3ccccc3n2)nc(-c2ccccc2)n1)/c1ccc2ccccc2n1,MTT,48 h,7.05 µM
O=C(CCc1ccc(Cl)cc1)N1C(=O)C(=Nc2ccc(Cl)cc2Br)c2ccccc21,MTT,48 h,34.1 µM
COc1ccc(NC(=S)N/N=C/c2cccc3cc4ccccc4nc23)cc1,MTT,48 h,> 50 µM
COc1cc(N=C2C(=O)Nc3ccccc32)cc(OC)c1,MTT,48 h,16.2 µM
CC(=O)O[C@H]1C(=O)[C@@]2(C)[C@H]([C@H](OC(=O)c3ccccc3)[C@]3(O)C[C@H](OC(=O)[C@H](O)[C@@H](NC(=O)c4ccccc4)c4ccccc4)C(C)=C1C3(C)C)[C@]1(OC(C)=O)CO[C@@H]1C[C@@H]2O,,,0.00751 µM
c1ccc(Cn2nc(-c3ncc(-c4ccccc4)s3)c3ccccc32)cc1,,48 h,73.8 µM
NS(=O)(=O)c1ccc(-n2nc(-c3nnc(S)o3)cc2-c2ccccc2)cc1,fluorescence,48 h,35.4 µM
CN(C)c1ccc(Nc2nc(-c3ccncc3)nc3c2CC(N)CC3)cc1 (stereo not shown),MTT,,15.8 µM
O=C(/C=C/c1ccc(F)cc1)c1nc2ccccc2n1Cc1cn([C@@H]2OC[C@@H](O)[C@H](O)[C@H]2O)nn1,LDH,48 h,2.06 µM
C(=N\Nc1cc(N/N=C/c2cccc3cccnc23)ncn1)/c1cccc2cccnc12,MTT,48 h,7.02 µM
O=C1C(=Nc2cccc(Cl)c2)c2ccccc2N1Cc1ccc([N+](=O)[O-])cc1,MTT,48 h,6.95 µM
Clc1ccc(Cn2nc(-c3ncc(-c4ccccc4)s3)c3ccccc32)c(Cl)c1,,48 h,65.2 µM
Nc1ccn([C@@H]2O[C@H](CO)[C@@H](O)C2(F)F)c(=O)n1,MTT,24 h,2.75 µg/mL
CO[C@H]1[C@H](O[C@H]([C@H]2O[C@@H](n3ccc(=O)[nH]c3=O)[C@H](O)[C@@H]2O)[C@H](NCCCNC(=O)[C@@H](NC(=O)[C@@H](NC(=O)N[C@H](C(=O)O)C(C)C)[C@@H]2CCN=C(N)N2)[C@@H](O)C(C)C)C(=O)O)O[C@H](CN)[C@H]1O,WST-1,,> 35 µM
COc1cccc2c1C(=O)c1c(O)c3c(c(O)c1C2=O)C[C@@](O)(C(=O)CO)C[C@@H]3O[C@H]1C[C@H](N)[C@H](O)[C@H](C)O1,MTT,48 h,8.87 µM
O=C(O)c1cn(Cc2ccc(C(F)(F)F)cc2)c2ccc(Oc3ccccc3)cc2c1=O,MTT,48 h,21.2 µM
NNc1nc2ccc(Br)cc2c(=O)n1-c1ccccc1,MTT,48 h,46.4 µM
CC(=O)O[C@@]12CO[C@@H]1C[C@H](O)[C@@]1(C)C(=O)[C@H](O)C3=C(C)[C@@H](OC(=O)[C@H](O)[C@@H](NC(=O)OC(C)(C)C)c4ccccc4)C[C@@](O)([C@@H](OC(=O)c4ccccc4)[C@H]21)C3(C)C,MTT,48 h,92.5 µM
O=C1C(=Nc2ccccc2I)c2ccccc2N1Cc1cccc(Cl)c1,MTT,48 h,13.5 µM
O=C(C=Cc1ccc(OCCCCOc2ccc(C=CC(=O)c3cccs3)cc2)cc1)c1cccs1,MTT,48 h,134 µM
CCCNC(=S)N/N=C/c1cccc2cc3ccccc3nc12,MTT,48 h,48.1 µM
CCOC(=O)C(=CNc1ccc(Oc2ccccc2)cc1)C(=O)OCC,MTT,24 h,102 µM
O=C1/C(=C/c2ccc3ccccc3c2O)NC(=S)N1c1ccccc1,MTT,,8.1 µg/mL
CC(=O)O[C@@H]1[C@@H](OC(C)=O)[C@H](OC(C)=O)CO[C@H]1n1cc(Cn2c(C(=O)/C=C/c3ccc(F)cc3)nc3ccccc32)nn1,LDH,48 h,2.98 µM
Clc1ccc(Cn2nc(-c3nc(-c4ccccc4)no3)c3ccccc32)c(Cl)c1,,48 h,66.5 µM
O=C1C(Cl)=C(n2cncn2)C(=O)c2ccccc21,MTT,24 h,26.8 µg/mL
CCOC(=O)c1c(C)nc2ccc(-c3ccc(F)cc3F)cc2c1O,MTT,48 h,27 µM
Cc1ccc(CN2C(=O)C(=Nc3cccc(C)c3)c3ccccc32)cc1,MTT,48 h,2.8 µM
C[C@H]1[C@H](C)CC[C@]2(C)CC[C@]3(C)C(=CC(=O)[C@@H]4[C@@]5(C)CC[C@@H](O)[C@](C)(C(=O)NCc6cn(-c7cccc(C(F)(F)F)c7)nn6)[C@@H]5CC[C@]43C)[C@H]12,MTT,24 h,73.2 µM
CC(C)[C@@H](CS(=O)(=O)C(C)C)N1C(=O)[C@@](C)(CC(=O)O)C[C@H](c2cccc(Cl)c2)[C@H]1c1ccc(Cl)cc1,ATP luminescence,48 h,~3.9 µM
CC1=CC(=O)C(C(C)C)=CC1=O,SRB,48 h,9.8 µM
CCOC(=O)c1c(C)nc2ccc(-c3cccc(F)c3)cc2c1O,MTT,48 h,10.5 µM
Cc1cccc([N+](=O)[O-])c1N=C1SCC(=O)N1c1nnc(-c2ccc(C(F)(F)F)cc2N=C2SCC(=O)N2c2c(C)cccc2[N+](=O)[O-])s1,MTT,,53.2 µM
COc1cccc2c1C(=O)c1c(O)c3c(c(O)c1C2=O)C[C@@](O)(C(=O)CO)C[C@@H]3O[C@H]1C[C@H](N)[C@H](O)[C@H](C)O1,MTT,24 h,5.93 µM
O=C1C(=Nc2ccccc2Br)c2ccccc2N1Cc1ccccc1,MTT,48 h,2.16 µM
O=C(NO)Nc1nc2c(Cl)cc(Cl)cc2c(=O)n1-c1ccccc1,MTT,48 h,> 200 µM
C/C(=N\C(=O)/N=C(\C)c1c(O)c2ccccc2oc1=O)c1c(O)c2ccccc2oc1=O,MTT,48 h,14.6 µM
COc1ccc(N(Cc2nc(-c3ccc(F)cc3)cs2)C(=O)CCCCCC(=O)NO)cc1,MTT,72 h,10.2 µM
NNc1nc2c(Cl)cc(Cl)cc2c(=O)n1-c1ccccc1,MTT,48 h,> 200 µM
NS(=O)(=O)c1ccc(-n2nc(C(=O)NN=Cc3ccccc3O)cc2-c2ccccc2)cc1,fluorescence,48 h,18 µM
O=C1C(=Nc2ccc(Cl)cc2)c2ccccc2N1Cc1cccc(Cl)c1,MTT,48 h,9.41 µM
O=[N+]([O-])c1ccc(O)c(C=NNc2ccc(Cl)cc2)c1,MTT,24 h,9.3 µM
CC(C)Cc1ccc([C@H](C)C(=O)O)cc1,SRB,72 h,399 µM
COc1ccccc1-n1cc(CNC(=O)[C@@]2(C)[C@H](O)CC[C@@]3(C)[C@H]2CC[C@]2(C)[C@@H]3C(=O)C[C@@H]3[C@@H]4[C@@H](C)[C@H](C)CC[C@]4(C)CC[C@]32C)nn1,MTT,24 h,73.4 µM
O=[N+]([O-])c1cc(I)c(O)c(C=NNc2ccc(Br)cc2)c1,MTT,24 h,13.7 µM
Fc1ccc2c(-c3nnc(Cc4ccccc4)[nH]3)nn(Cc3ccc(Cl)cc3Cl)c2c1,,48 h,192 µM
CC(=O)c1nc2ccccc2n1Cc1cn([C@@H]2OC[C@@H](O)[C@H](O)[C@H]2O)nn1,LDH,48 h,2.08 µM
O=[N+]([O-])c1ccc(O)c(C=NNc2ccc(Br)cc2)c1,MTT,24 h,8.67 µM
COc1ccccc1/C=N/N=C1\C(=O)Nc2ccccc21,MTT,24 h,45.6 µg/mL
NNc1nc2ccc(Br)cc2c(=O)n1-c1ccc(Cl)cc1,MTT,48 h,12.8 µM
O=C1CS/C(=N\c2cc(C(F)(F)F)ccc2-c2nnc(N3C(=O)CS/C3=N\c3ccc(F)cc3)s2)N1c1ccc(F)cc1,MTT,,22.5 µM
C[C@H]1[C@H](C)CC[C@]2(C(=O)O)CC[C@]3(C)C(=CC[C@@H]4[C@@]5(C)CC[C@H](O)C(C)(C)[C@@H]5CC[C@]43C)[C@H]12,thymidine uptake,24 h,25.7 µM
Cc1nnc(-c2nn(Cc3ccc(Cl)cc3Cl)c3ccccc23)o1,,48 h,19.8 µM
O=C1CS/C(=N\c2cc(C(F)(F)F)ccc2-c2nnc(N3C(=O)CS/C3=N\c3ccc(Cl)cc3)s2)N1c1ccc(Cl)cc1,MTT,,52.5 µM
Cc1cccc(N=C2C(=O)N(Cc3ccc(Br)cc3)c3ccccc32)c1,MTT,48 h,9.69 µM
